Bioassay records (PubChem BioAssay)
TRPC4 act – activators of mouse TRPC4 channel, primary screen, Fluo4 calcium, HEK293 TRPC4beta/mu-opioid cells. Short transient receptor potential channel 4 (Mus musculus), Q9QUQ5. Fluo4 calcium fluorescence; active compounds read high. B-score at 10 µM. 310,000 tested, 0.49% active. AID 2237, 2010;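 active = B-score above 5 SD of library B-scores, and initial fluorescence ratio not above library mean plus 5 SD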;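 also: positive B-score marks a calcium rise read as TRPC4 activation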
Target sequence (Q9QUQ5 whole entry, looked up): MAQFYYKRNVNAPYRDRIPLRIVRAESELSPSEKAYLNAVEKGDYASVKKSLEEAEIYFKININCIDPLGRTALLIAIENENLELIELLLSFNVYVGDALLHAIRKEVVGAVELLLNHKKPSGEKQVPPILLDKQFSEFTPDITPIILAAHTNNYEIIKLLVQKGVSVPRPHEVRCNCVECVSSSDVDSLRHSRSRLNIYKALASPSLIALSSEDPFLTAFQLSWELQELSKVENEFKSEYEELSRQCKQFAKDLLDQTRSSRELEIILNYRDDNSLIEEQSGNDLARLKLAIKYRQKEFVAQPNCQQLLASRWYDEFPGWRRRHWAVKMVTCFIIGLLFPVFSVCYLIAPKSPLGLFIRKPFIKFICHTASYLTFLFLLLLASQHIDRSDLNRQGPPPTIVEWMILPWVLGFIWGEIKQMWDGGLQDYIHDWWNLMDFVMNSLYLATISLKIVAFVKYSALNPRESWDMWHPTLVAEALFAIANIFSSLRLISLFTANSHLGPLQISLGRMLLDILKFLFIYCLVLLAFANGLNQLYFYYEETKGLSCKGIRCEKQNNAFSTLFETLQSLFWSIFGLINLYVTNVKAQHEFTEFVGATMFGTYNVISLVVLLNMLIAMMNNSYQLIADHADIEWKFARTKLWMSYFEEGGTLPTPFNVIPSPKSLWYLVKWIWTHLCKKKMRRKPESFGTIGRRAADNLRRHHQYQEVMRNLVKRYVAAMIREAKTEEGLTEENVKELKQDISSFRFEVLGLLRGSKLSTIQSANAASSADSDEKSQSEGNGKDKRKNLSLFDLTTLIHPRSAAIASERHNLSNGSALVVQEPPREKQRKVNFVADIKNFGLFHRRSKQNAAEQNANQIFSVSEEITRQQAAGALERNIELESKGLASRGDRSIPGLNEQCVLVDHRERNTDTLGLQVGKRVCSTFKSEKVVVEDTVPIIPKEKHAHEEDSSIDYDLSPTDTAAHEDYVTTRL
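Assay system: HEK293 cells stably co-expressing mouse TRPC4beta and mu-opioid receptor / Timing: Fluo4 dye loading 45 min at room temperature, 110 s recording / Signal: Fluo4 calcium-sensitive dye fluorescence, kinetic, 1 Hz baseline / Read-out: integrated baseline-normalised fluorescence ratio, converted to per-well B score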
TRPC6 activator – mouse TRPC6 channel activators, primary screen, cell-based, HEK293, membrane potential dye. Short transient receptor potential channel 6 (Mus musculus), Q61143. HEK293-TRPC6 membrane potential dye fluorescence; active compounds read high. B-score at 10 µM. 310,000 tested, 0.13% active;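 active = B-score of the integrated fluorescence ratio above library mean plus 3 SD, and starting fluorescence ratio within library mean plus 5 SD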;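 also: higher score means more depolarization so channel activation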
TRPC4 block – inhibitors of mouse TRPC4 channel, primary screen, Fluo4 calcium, HEK293 TRPC4beta/mu-opioid cells | B-score at 10 µM | AID 2247, 2010 | 300,000 tested, 0.39% active | DAMGO-evoked Fluo4 calcium flux; active compounds read low | Short transient receptor potential channel 4 (Mus musculus), Q9QUQ5;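 active = B-score over 3 SD under the library average, no early fluorescence shift, positive overall ratio signal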
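Assay system: Stable TRPC4beta/mu-opioid receptor HEK293 cells | Reagent: DAMGO in two steps, submaximal then maximal | Compound dosing: Single concentration per test compound | Signal: Fluo4 Ca2+ flux fluorescence | Evaluation: Per-well B score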
TRPC4 potent – positive allosteric modulators of TRPC4, primary screen, cell-based, mouse TRPC4beta, HEK293 mu-opioid, Fluo-4 calcium. Short transient receptor potential channel 4 (Mus musculus), Q9QUQ5. DAMGO EC20, Fluo-4 Ca2+ flux; active compounds read high. B-score at 10 µM. 310,000 tested, 0.42% active. AID 2227, 2009;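 active = B-score of calcium response area above 5 SD of library B-scores, with initial fluorescence ratio within 5 SD of library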
TRPC6 inh – mouse TRPC6 channel inhibitors, primary screen, cell-based, HEK293, membrane potential dye; ACh-evoked depolarization; active compounds read low; B-score at 10 µM; 310,000 tested, 1.1% active; Short transient receptor potential channel 6 (Mus musculus), Q61143;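 active = B-score under library mean minus 3 SD, initial fluorescence not abnormally high, positive integrated signal ratio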;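 also: B-score derived from integrated fluorescence ratio over the kinetic read; more negative B-score means stronger inhibition of depolarization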
HEK293 TRPC6 ctr – parental HEK293 membrane potential modulation, confirmation, counter-screen for TRPC6 modulator project, cell-based; shares compounds with TRPC6 inh; membrane potential dye fluorescence; membrane potential signal change, % at 10 µM; 2,400 tested, 51% active;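 active = membrane potential signal moves up or down beyond 5 SD from buffer-only wells, on both duplicate plates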
HEK293 MPD ctr 2 – parental HEK293 nonspecific activity of TRPC6 modulators, second screen. shares compounds with TRPC6 inh. membrane potential dye fluorescence; after compound, maximal acetylcholine stimulation. inhibition, % at 10 µM. 2,400 tested, 14% active;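 active = membrane potential signal drops by more than 5 SD from the mean control signal, in both duplicate plates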
TRPC4 ctr mod – TRPC4 modulation by TRPC6 hit compounds, confirmation, selectivity assay for TRPC6 modulator project, cell-based, HEK293 TRPC4/mu-opioid, membrane potential dye, mouse; percent change from control (negative = decrease, positive = increase), % at 10 µM; 2,400 tested, 69% active; AID 488927, 2010; membrane potential fluorescence; shares compounds with TRPC6 inh;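 active = membrane potential signal moved up or down beyond 5 SD of buffer control wells, in both duplicate plates, actives on both sides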
TRPC4 ctr inh 2 – second check of whether TRPC6 modulators also affect mouse TRPC4 | shares compounds with TRPC6 inh | HEK293 TRPC4/mu-opioid, membrane potential dye fluorescence; stimulated with maximal-effect DAMGO | inhibition, % at 10 µM | 2,400 tested, 55% active | AID 488928;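 active = drop in membrane potential signal beyond 5 SD of the control wells in both duplicate plates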;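 also: TRPC4 counter screen for TRPC6 hits run under conditions tuned for TRPC6 not TRPC4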
TRPC6 block conf – mouse TRPC6 channel inhibitors, confirmation, HEK293 cells, membrane potential dye, duplicate. shares compounds with TRPC6 inh. inhibition, % at 10 µM. ACh-evoked depolarization. 3,300 tested, 43% active;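 active = fluorescence ratio falls more than 5 SD below the full-stimulation control mean, in both duplicate runs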;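 also: integrated fluorescence ratio of peak minus minimum over baseline after agonist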
TRPC6 act conf – mouse TRPC6 channel activators, confirmation, HEK293 cells, membrane potential dye, duplicate | HEK293-TRPC6 membrane potential dye fluorescence, FDSS | 2,800 tested, 11% active | activation, % at 10 µM | AID 488961, 2010 | shares compounds with TRPC6 inh;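 active = ratio signal rise beyond 5 SD above unstimulated control wells' mean, seen in both duplicate runs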
Each line names hits and unclear results; the compound was inactive in the other large screens (follow-up assays come after a bar, where shown). Most compounds without a hit are left out; they make up all but 2.3% or so of the library.

Cn1c(=O)n(C)c2cc([N+](=O)[O-])c(N3CCNCC3)cc21	TRPC6 inh -6.3 | HEK293 TRPC6 ctr -276% | HEK293 MPD ctr 2 70% | TRPC4 ctr mod -46% | TRPC4 ctr inh 2 54% | TRPC6 block conf 52% | TRPC6 act conf inactive
O=C1C2CCCN2C(c2ccncc2)N1c1ccc(Cl)c(Cl)c1 (stereo not given)	TRPC4 potent 11
CC(Cc1ccccc1)NCC(=O)Nc1cc(N(C)C)nc2ccccc12 (stereo not given)	TRPC4 block -6
CN(C)CC#CCC(O)(c1ccccc1)C1CCCC1 (stereo not given)	none
CC1CC(C)CN(CC(=O)c2ccc(OC(F)F)cc2)C1 (stereo not given)	TRPC4 act 52
CN1C2CCC1C(COC(=O)c1ccccc1)C(O)C2 (stereo not given)	none
O=c1[nH]c(=O)n(CCc2ccccc2)c(O)c1C=NC1CC1	TRPC4 potent 14
CS(=O)(=O)c1ccc(C(=O)N2CCC(C(=O)O)(c3ccccc3)CC2)cc1	none
O=C(Nc1cccc(Br)c1)c1c(O)c2c(n(Cc3ccccc3)c1=O)CCCC2	none
COc1ccc(CC2C(=O)NC(=O)NC2=O)c(OC)c1	none
O=C(c1ccc(Cl)cc1)C1CCCN(Cc2ccon2)C1 (stereo not given)	none
O=C1C2(c3ccccc3)CN3CN(C2)CC1(c1ccccc1)C3	none
